ChEMBL document CHEMBL1275524, “Activities of antifungal agents against yeasts and filamentous fungi: assessment according to the methodology of the European Committee on Antimicrobial Susceptibility Testing” (2008)
In brackets after ≈: the same amount, converted by molar mass.

How the values were obtained:
Candida albicans = experiment: Antifungal activity against Candida albicans; type: functional
Procedure, shortened: (§1)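 Broth microdilution in flat-bottom plates in RPMI 1640 with 2% glucose; inoculum 0.5 × 105 to 2.5 × 10^5 CFU/ml. MICs were read spectrophotometrically at 24 h. AMB endpoint: ≥90% growth reduction vs drug-free control well. Azole and CPF endpoint: 50% reduction in optical density. MFC was taken as the lowest concentration giving 99% killing.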

Nakaseomyces glabratus = experiment: Antifungal activity against Candida glabrata; type: functional; procedure, shortened: as §1
Candida parapsilosis = experiment: Antifungal activity against Candida parapsilosis; type: functional; conditions: Lodderomyces parapsilosis; procedure, shortened: as §1
Pichia kudriavzevii = experiment: Antifungal activity against Candida krusei; type: functional
Procedure, shortened: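 EUCAST broth microdilution for yeasts in flat-bottom plates, RPMI 1640 with 2% glucose, inoculum 0.5 × 105 to 2.5 × 10^5 CFU/ml. […] MFC is the lowest concentration giving 99% killing.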

Clavispora lusitaniae = experiment: Antifungal activity against Candida lusitaniae; type: functional; procedure, shortened: as §1
Candida tropicalis = experiment: Antifungal activity against Candida tropicalis; type: functional; procedure, shortened: as §1
[1] = tested on: Meyerozyma guilliermondii; experiment: Antifungal activity against Candida guilliermondii; type: functional; procedure, shortened: as §1
Saccharomyces cerevisiae = experiment: Antifungal activity against Saccharomyces cerevisiae; type: functional
Procedure, shortened: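 Broth microdilution following EUCAST for fermentative yeasts, in flat-bottom plates with RPMI 1640 plus 2% glucose. Inoculum was 0.5 × 10^5 to 2.5 × 10^5 CFU/ml. End points were read spectrophotometrically at 24 h: ≥90% growth reduction versus a drug-free control for amphotericin B, and 50% OD reduction for azoles and caspofungin. MFC was the lowest concentration giving 99% killing.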

[2] = Antifungal activity against Cryptococcus neoformans var. neoformans; type: functional; conditions: Cryptococcus deneoformans
Procedure, shortened: (§2)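 EUCAST yeast microdilution, modified for nonfermentative yeasts: plates were sealed and agitated at 350 rpm and 30°C for 48 h.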

Cryptococcus gattii = experiment: Antifungal activity against Cryptococcus neoformans var. gattii; type: functional, Cryptococcus bacillisporus; procedure, shortened: as §2
Trichosporon inkin = experiment: Antifungal activity against Trichosporon inkin; type: functional
Procedure, shortened: (§3)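 Nonfermentative yeasts were tested by the EUCAST microdilution recommendations with one change: plates were sealed and agitated at 350 rpm and 30°C for 48 h.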

Trichosporon asahii = experiment: Antifungal activity against Trichosporon asahii; type: functional; procedure, shortened: as §3
Geotrichum candidum = experiment: Antifungal activity against Geotrichum candidum; type: functional
Aspergillus fumigatus = experiment: Antifungal activity against Aspergillus fumigatus; type: functional
Aspergillus terreus = experiment: Antifungal activity against Aspergillus terreus; type: functional
Aspergillus flavus = experiment: Antifungal activity against Aspergillus flavus; type: functional
Aspergillus niger = experiment: Antifungal activity against Aspergillus niger; type: functional
Rhizomucor = experiment: Antifungal activity against Rhizomucor species; type: functional
Lichtheimia corymbifera = experiment: Antifungal activity against Absidia corymbifera; type: functional
Absidia = experiment: Antifungal activity against Absidia species; type: functional
[3] = Antifungal activity against Rhizopus microsporus var. oligosporus; type: functional
Procedure, shortened: (§4)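 Broth microdilution following the EUCAST reference procedure for spore-forming moulds, in flat-bottom plates with RPMI 1640 plus 2% glucose. Inoculum was 2 × 10^5 to 5 × 10^5 CFU/ml. MICs were read visually at 24 and 48 h as 100% growth reduction versus a drug-free control for polyenes and azoles. MEC was used for caspofungin. Tests were run in duplicate and repeated twice.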

Rhizopus arrhizus = experiment: Antifungal activity against Rhizopus oryzae; type: functional; procedure, shortened: as §4
Rhizopus = experiment: Antifungal activity against Rhizopus species; type: functional; procedure, shortened: as §4
Mucor hiemalis = experiment: Antifungal activity against Mucor hiemalis; type: functional
Mucor = experiment: Antifungal activity against Mucor species; type: functional
Cunninghamella = experiment: Antifungal activity against Cunninghamella species; type: functional
Lomentospora prolificans = experiment: Antifungal activity against Scedosporium prolificans; type: functional; procedure, shortened: as §4
Scedosporium apiospermum = experiment: Antifungal activity against Scedosporium apiospermum; type: functional; procedure, shortened: as §4
Talaromyces marneffei = experiment: Antifungal activity against Penicillium marneffei; type: functional
Penicillium sp. = experiment: Antifungal activity against Penicillium species; type: functional
Fusarium solani = experiment: Antifungal activity against Fusarium solani; type: functional
Fusarium oxysporum = experiment: Antifungal activity against Fusarium oxysporum; type: functional
Sporothrix schenckii = experiment: Antifungal activity against Sporothrix schenckii; type: functional; procedure, shortened: as §4
Curvularia lunata = experiment: Antifungal activity against Curvularia lunata; type: functional
Curvularia australiensis = experiment: Antifungal activity against Bipolaris australiensis; type: functional
Procedure, shortened: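 Dematiaceous fungi were tested by the EUCAST spore-forming mold reference procedure: flat-bottom microdilution plates, RPMI 1640 plus 2% glucose, inoculum 2 × 105 to 5 × 10^5 CFU/ml. Endpoints were read visually at 24 and 48 h. Polyenes and azoles: 100% growth reduction vs drug-free control. CPF: minimum effective concentration. Run in duplicate and repeated twice.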

## CC[C@@H]([C@H](C)O)n1ncn(-c2ccc(N3CCN(c4ccc(OC[C@@H]5CO[C@@](Cn6cncn6)(c6ccc(F)cc6F)C5)cc4)CC3)cc2)c1=O [POSACONAZOLE]
Candida albicans
  MFC: 0.12 µg/mL (≈ 0.171 µM)
Nakaseomyces glabratus
  MFC: > 4 µg/mL
Candida parapsilosis
  MFC: 0.06 µg/mL (≈ 0.0856 µM)
Pichia kudriavzevii
  MFC: 0.5 µg/mL (≈ 0.713 µM)
Clavispora lusitaniae
  MFC: 0.06 µg/mL (≈ 0.0856 µM)
Candida tropicalis
  MFC: > 0.12 µg/mL
[1]
  MFC: 0.25 µg/mL (≈ 0.357 µM)
Saccharomyces cerevisiae
  MFC: > 4 µg/mL
[2]
  MFC: 0.125 µg/mL (≈ 0.178 µM)
Cryptococcus gattii
  MFC: 0.125 µg/mL (≈ 0.178 µM)
Trichosporon inkin
  MFC: 0.5 µg/mL (≈ 0.713 µM)
Trichosporon asahii
  MFC: > 8 µg/mL
Geotrichum candidum
  MFC: > 8 µg/mL
Aspergillus fumigatus
  MFC: 0.5 µg/mL (≈ 0.713 µM)
Aspergillus terreus
  MFC: 0.5 µg/mL (≈ 0.713 µM)
Aspergillus flavus
  MFC: 0.5 µg/mL (≈ 0.713 µM)
Aspergillus niger
  MFC: 1 µg/mL (≈ 1.43 µM)
Rhizomucor
  MFC: > 2 µg/mL
Lichtheimia corymbifera
  MFC: 2 µg/mL (≈ 2.85 µM)
Absidia
  MFC: 0.5 µg/mL (≈ 0.713 µM)
[3]
  MFC: > 8 µg/mL
Rhizopus arrhizus
  MFC: 2 µg/mL (≈ 2.85 µM)
Rhizopus
  MFC: > 2 µg/mL
Mucor hiemalis
  MFC: 2 µg/mL (≈ 2.85 µM)
Mucor
  MFC: 2 µg/mL (≈ 2.85 µM)
Cunninghamella
  MFC: 2 µg/mL (≈ 2.85 µM)
Lomentospora prolificans
  MFC: > 8 µg/mL
Scedosporium apiospermum
  MFC: 1 µg/mL (≈ 1.43 µM)
Talaromyces marneffei
  MFC: 0.25 µg/mL (≈ 0.357 µM)
Penicillium sp.
  MFC: 0.5 µg/mL (≈ 0.713 µM)
Fusarium solani
  MFC: > 8 µg/mL
Fusarium oxysporum
  MFC: 0.25 µg/mL (≈ 0.357 µM)
Sporothrix schenckii
  MFC: 0.5 µg/mL (≈ 0.713 µM)
Curvularia lunata
  MFC: 0.5 µg/mL (≈ 0.713 µM)
Curvularia australiensis
  MFC: 0.125 µg/mL (≈ 0.178 µM)
